Results taken from ChEMBL document CHEMBL1250442, “Inhibiting gene expression at transcription start sites in chromosomal DNA with antigene RNAs” (Nat Chem Biol, 2005).
Activity calls are given as the source filed them. The calls are words filed in the database; no cut-off is given here.

Assays:
T47D [1] = assay: Inhibition of PR-A mRNA gene expression in human T47D cells at 100 nM by syber green assay; format: functional
Outline: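 T47D cells plated at 80,000/well without antibiotics two days before Oligofectamine transfection with agRNA duplex (25 or 100 nM final); medium changed at 24 h, harvest day 5 unless stated otherwise. TRIzol total RNA; PR mRNA by real-time PCR with SYBR Green: 50 °C 2 min, 95 °C 10 min, 40 cycles 95 °C 15 s/60 °C 1 min.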

T47D [2] = assay: Inhibition of PR-B mRNA gene expression in human T47D cells at 100 nM by syber green assay; format: functional
Outline: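 T47D cells in RPMI-1640 with 10% FBS, NEAA, insulin, 37 °C, 5% CO2. Plated two days before transfection without antibiotics. Oligofectamine-mediated duplex RNA transfection at 100 nM final, medium changed at 24 h, harvest five days post-transfection. Total RNA extracted with TRIzol. hPR mRNA quantified by SYBR Green qPCR: 50 °C 2 min, 95 °C 10 min, then 40 cycles of 95 °C 15 s / 60 °C 1 min.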

T47D [3] = assay: Cytotoxicity against human T47D cells assessed as effect on cellular morphology; format: cell-based
T47D [4] = assay: Inhibition of PR-A gene expression in human T47D cells at 25 nM by syber green assay in presence of 10 nM estradiol; format: functional, cell-based
T47D [5] = assay: Inhibition of PR-B gene expression in human T47D cells at 25 nM by syber green assay in presence of 10 nM estradiol; format: functional, cell-based
T47D [6] = assay: Inhibition of major vault protein expression in human T47D cells at 100 nM by syber green assay; format: functional, cell-based

SMILES | inhibition at 0.1 µM (T47D [1]) | inhibition at 0.1 µM (T47D [2]) | Activity (T47D [3]) | inhibition (T47D [4]) | inhibition (T47D [5]) | inhibition (T47D [6])
Cc1cn([C@H]2C[C@H](OP(=O)(O)OC[C@H]3O[C@@H](n4cc(C)c(=O)[nH]c4=O)C[C@@H]3O)[C@@H](COP(=O)(O)O[C@H]3[C@@H](O)[C@H](n4ccc(N)nc4=O)O[C@@H]3COP(=O)(O)O[C@H]3[C@@H](O)[C@H](n4ccc(N)nc4=O)O[C@@H]3COP(=O)(O)O[C@H]3[C@@H](O)[C@H](n4cnc5c(N)ncnc54)O[C@@H]3COP(=O)(O)O[C@H]3[C@@H](O)[C@H](n4ccc(N)nc4=O)O[C@@H]3COP(=O)(O)O[C@H]3[C@@H](O)[C@H](n4cnc5c(N)ncnc54)O[C@@H]3COP(=O)(O)O[C@H]3[C@@H](O)[C@H](n4ccc(N)nc4=O)O[C@@H]3COP(=O)(O)O[C@H]3[C@@H](O)[C@H](n4ccc(N)nc4=O)O[C@@H]3COP(=O)(O)O[C@H]3[C@@H](O)[C@H](n4ccc(=O)[nH]c4=O)O[C@@H]3COP(=O)(O)O[C@H]3[C@@H](O)[C@H](n4cnc5c(=O)[nH]c(N)nc54)O[C@@H]3COP(=O)(O)O[C@H]3[C@@H](O)[C@H](n4cnc5c(N)ncnc54)O[C@@H]3COP(=O)(O)O[C@H]3[C@@H](O)[C@H](n4ccc(N)nc4=O)O[C@@H]3COP(=O)(O)O[C@H]3[C@@H](O)[C@H](n4ccc(N)nc4=O)O[C@@H]3COP(=O)(O)O[C@H]3[C@@H](O)[C@H](n4cnc5c(=O)[nH]c(N)nc54)O[C@@H]3COP(=O)(O)O[C@H]3[C@@H](O)[C@H](n4ccc(N)nc4=O)O[C@@H]3COP(=O)(O)O[C@H]3[C@@H](O)[C@H](n4ccc(=O)[nH]c4=O)O[C@@H]3COP(=O)(O)O[C@H]3[C@@H](O)[C@H](n4ccc(N)nc4=O)O[C@@H]3COP(=O)(O)O[C@H]3[C@@H](O)[C@H](n4ccc(=O)[nH]c4=O)O[C@@H]3COP(=O)(O)O[C@H]3[C@@H](O)[C@H](n4ccc(N)nc4=O)O[C@@H]3COP(=O)(O)O[C@H]3[C@@H](O)[C@H](n4ccc(=O)[nH]c4=O)O[C@@H]3CO)O2)c(=O)[nH]c1=O | < 20% | < 20% | Non-toxic |  |  | 
Cc1cn(CC(=O)N(CCNC(=O)CN(CCNC(=O)CN(CCNC(=O)CN(CCNC(=O)CN(CCNC(=O)CN(CCNC(=O)CN(CCNC(=O)CN(CCNC(=O)CN(CCNC(=O)CN(CCNC(=O)CN(CCNC(=O)CN(CCNC(=O)CN(CCNC(=O)CN(CCNC(=O)CN(CCNC(=O)CN(CCNC(=O)CN(CCNC(=O)CN(CCNC(=O)CN(CCNC(=O)CN(CCNC(=O)CN)C(=O)Cn2cnc3c(=O)[nH]c(N)nc32)C(=O)Cn2cnc3c(=O)[nH]c(N)nc32)C(=O)Cn2cnc3c(=O)[nH]c(N)nc32)C(=O)Cn2ccc(=O)[nH]c2=O)C(=O)Cn2cnc3c(=O)[nH]c(N)nc32)C(=O)Cn2cnc3c(N)ncnc32)C(=O)Cn2cnc3c(=O)[nH]c(N)nc32)C(=O)Cn2cnc3c(N)ncnc32)C(=O)Cn2cnc3c(=O)[nH]c(N)nc32)C(=O)Cn2ccc(=O)[nH]c2=O)C(=O)Cn2ccc(=O)[nH]c2=O)C(=O)Cn2ccc(N)nc2=O)C(=O)Cn2ccc(N)nc2=O)C(=O)Cn2ccc(N)nc2=O)C(=O)Cn2ccc(N)nc2=O)C(=O)Cn2cnc3c(N)ncnc32)C(=O)Cn2ccc(=O)[nH]c2=O)C(=O)Cn2ccc(N)nc2=O)C(=O)Cn2ccc(=O)[nH]c2=O)CC(=O)NCCN(CC(=O)NCC(=O)O)C(=O)Cn2cc(C)c(=O)[nH]c2=O)c(=O)[nH]c1=O | 91% | 91% |  | Active | Active | Active
